This is an account of results in ChEMBL document CHEMBL1124366, “Synthesis and biological properties of N63-carboxamides of teicoplanin antibiotics. Structure-activity relationships” (J Med Chem, 1989).

Data set [1] relates to Streptococcus pyogenes. Nature of the data set: Subcutaneously administration into mice infected with Streptococcus pyogenes C 203. The format is functional. To be noted: sc. The method in brief:
(§1)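 Mice (five per treatment group, five groups) infected intraperitoneally with about 10⁵ cells of Strep. pyogenes C 203, about 100× the LD50. ED50 (mg/kg) was calculated from the percentage of mice surviving at each dose on day 7.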

The test system of the next data set is Bacteria. In words: Minimum inhibitory concentration of compound against Gram negative bacteria. The format is functional.
For data set [2], the system named is Ac2-L-Lys-D-Ala-D-Ala peptide. Nature of the data set: Association constant with Ac2-L-Lys-D-Ala-D-Ala. The method in brief: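 UV difference spectroscopy at 24 ± 2 °C in 4-cm unthermostated cells. Antibiotic was at 30 μM in 10% MeOH in sodium phosphate buffer, pH 9, and titrated with Ac2-L-Lys-D-Ala-D-Ala. ΔA was monitored at 294 nm. Ka was taken from the slope of a Scatchard plot.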

Data set [3] concerns Staphylococcus epidermidis. Nature of the data set: In vitro minimum inhibitory concentration against Staphylococcus epidermis ATCC 12228. The format is functional.
The test system of the next data set is Streptococcus pneumoniae. In words: In vitro minimum inhibitory concentration against Streptococcus pneumoniae UC41. It counts as functional.
In data set [4] the test system is Streptococcus pyogenes. Nature of the data set: In vitro minimum inhibitory concentration against Streptococcus pyogenes C 203. It counts as functional.
Data set [5] has as its system Staphylococcus aureus. In words: In vitro minimum inhibitory concentration against Staphylococcus aureus Tour. The format is functional.
In a further data set the test system is Enterococcus faecalis. Nature of the data set: In vitro minimum inhibitory concentration against Streptococcus faecalis ATCC 7080. The format is functional.
The subject of data set [6] is Streptococcus pyogenes. In words: In vivo effective dose given perorally to mice infected with Streptococcus pyogenes C 203. The format is functional. The following applies: po. Put shortly:
as §1

Data set [7] relates to Staphylococcus aureus. Nature of the data set: In vitro minimum inhibitory concentration of compound against Staphylococcus aureus Tour. It counts as organism-based.
Data set [8] deals with Staphylococcus haemolyticus. In words: In vitro minimum inhibitory concentration against Staphylococcus hemolyticus 602 cell line. To be noted: strain 602. The format is functional.
In data set [9] the test system is Staphylococcus epidermidis. Nature of the data set: 90 percent Minimum inhibitory concentration of compound against 12 strains of Staphylococcus epidermidis. It counts as functional. The method in brief: (§2)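 Agar dilution on Iso-Sensitest agar against clinical coagulase-negative staphylococcal isolates, including methicillin-resistant strains. Final inoculum about 10⁴ cfu/mL.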

Data set [10] relates to Staphylococcus epidermidis. Nature of the data set: Minimum inhibitory concentration of compound against 12 strains of Staphylococcus epidermidis. It counts as functional. The method in brief: as §2
In data set [11] the test system is Staphylococcus sp. In words: Minimum inhibitory concentration of compound against 16 different strains of staphylococcus species. It counts as functional. Put shortly: as §2
For data set [12], the system named is Staphylococcus haemolyticus. In words: Minimum inhibitory concentration of compound against 8 strains of Staphylococcus hemolyticus. It counts as functional. Put shortly: as §2
Data set [13] deals with Staphylococcus haemolyticus. In words: 90 percent Minimum inhibitory concentration of compound against 8 strains of Staphylococcus hemolyticus. It counts as functional. Put shortly: as §2
For data set [14], the system named is Staphylococcus epidermidis. In words: 50 percent Minimum inhibitory concentration of compound against 12 strains of Staphylococcus epidermidis. The format is functional. Put shortly:
as §2

For data set [15], the system named is Staphylococcus sp. In words: 90 percent Minimum inhibitory concentration of compound against 16 different strains of staphylococcus species. It counts as functional. Put shortly: as §2
The subject of data set [16] is Staphylococcus sp. Nature of the data set: 50 percent Minimum inhibitory concentration of compound against 16 different strains of staphylococcus species. The format is functional. Put shortly: as §2
The subject of data set [17] is Staphylococcus haemolyticus. Nature of the data set: 50 percent Minimum inhibitory concentration of compound against 8 strains of Staphylococcus hemolyticus. It counts as functional. Put shortly: as §2

Converted amounts (≈) assume the structure as drawn. A value given as a limit tells only on which side of the number the result lay.

The ED50 is the dose that gives a 50% effect, or the effect in half of the subjects. In the data set with Streptococcus pyogenes [1], `CC(=O)N[C@@H]1[C@H](O[C@@H]2c3ccc(c(Cl)c3)Oc3cc4cc(c3O)Oc3ccc(cc3Cl)C[C@H]3NC(=O)[C@H](N)c5ccc(O)c(c5)Oc5cc(O)cc(c5)[C@H](NC3=O)C(=O)N[C@H]4C(=O)N[C@H]3C(=O)N[C@@H]2C(=O)N[C@H](C(=O)N2CCN(C)CC2)c2cc(O)cc(O[C@H]4O[C@H](CO)[C@@H](O)[C@@H](O)[C@@H]4O)c2-c2cc3ccc2O)O[C@@H](CO)[C@@H](O)[C@@H]1O` yielded an ED50 of 0.95 mg/kg. Moreover, the MIC was more than 128 µg/mL in the data set on Bacteria; 0.12 µg/mL (≈ 0.0729 µM) in [3]; 1 µg/mL (≈ 0.607 µM) against Streptococcus pneumoniae; 0.5 µg/mL (≈ 0.304 µM) against Streptococcus pyogenes [4]; 0.25 µg/mL (≈ 0.152 µM) with Staphylococcus aureus [5]; 2 µg/mL (≈ 1.21 µM) in the data set on Enterococcus faecalis. The compound further displayed a Ka in data set [2] of 100000 M⁻¹.

With `CC(=O)N[C@@H]1[C@H](O[C@@H]2c3ccc(c(Cl)c3)Oc3cc4cc(c3O[C@@H]3O[C@@H](CO)[C@@H](O)[C@H](O)[C@@H]3NC(=O)CCCCCCC(C)C)Oc3ccc(cc3Cl)C[C@H]3NC(=O)[C@H](N)c5ccc(O)c(c5)Oc5cc(O)cc(c5)[C@H](NC3=O)C(=O)N[C@H]4C(=O)N[C@H]3C(=O)N[C@@H]2C(=O)N[C@H](C(=O)NC2CCN(Cc4ccccc4)CC2)c2cc(O)cc(O[C@H]4O[C@H](CO)[C@@H](O)[C@@H](O)[C@@H]4O)c2-c2cc3ccc2O)O[C@@H](CO)[C@@H](O)[C@@H]1O`, the figures for the ED50 in the data set on Streptococcus pyogenes [6] and in the data set on Streptococcus pyogenes [1] were more than 300 mg/kg and 0.08 mg/kg, respectively. Besides, the MIC came to 0.12 µg/mL (≈ 0.0585 µM) in data set [3]; 0.12 µg/mL (≈ 0.0585 µM) against Staphylococcus aureus [7]; 4 µg/mL (≈ 1.95 µM) in data set [8]; 0.06 µg/mL (≈ 0.0292 µM) against Streptococcus pneumoniae; 0.06 µg/mL (≈ 0.0292 µM) against Streptococcus pyogenes [4]; 0.12 µg/mL (≈ 0.0585 µM) with Enterococcus faecalis.

By MIC90 is commonly meant the lowest concentration that inhibits either 90% of growth or 90% of the strains tested, depending on the study. A high value points to lower susceptibility. In general, MIC50 refers to the lowest concentration that inhibits either 50% of growth or 50% of the strains tested, depending on the study. Read a high MIC50 as lower susceptibility. In the case of `CC(=O)N[C@@H]1[C@H](O[C@@H]2c3ccc(c(Cl)c3)Oc3cc4cc(c3O[C@@H]3O[C@@H](CO)[C@@H](O)[C@H](O)[C@@H]3NC(=O)CCCCCCC(C)C)Oc3ccc(cc3Cl)C[C@H]3NC(=O)[C@H](N)c5ccc(O)c(c5)Oc5cc(O)cc(c5)[C@H](NC3=O)C(=O)N[C@H]4C(=O)N[C@H]3C(=O)N[C@@H]2C(=O)N[C@H](C(=O)NCCCN(C)C)c2cc(O)cc(O[C@H]4O[C@H](CO)[C@@H](O)[C@@H](O)[C@@H]4O)c2-c2cc3ccc2O)O[C@@H](CO)[C@@H](O)[C@@H]1O`, the ED50 in the data set with Streptococcus pyogenes [6] is 70.7 mg/kg; in the data set on Streptococcus pyogenes [1] it was 0.05 mg/kg. Besides, the MIC90 in data set [9] came to 1 µg/mL (≈ 0.509 µM); in data set [13], 2 µg/mL (≈ 1.02 µM); against Staphylococcus sp. [15], 1 µg/mL (≈ 0.509 µM). In addition, the MIC in data set [10] was found to be 0.125 µg/mL (≈ 0.0637 µM); in the data set on Staphylococcus sp. [11], 0.25 µg/mL (≈ 0.127 µM); in [12], 1 µg/mL (≈ 0.509 µM); in data set [3], 0.06 µg/mL (≈ 0.0306 µM); in [8], 0.12 µg/mL (≈ 0.0611 µM); with Streptococcus pneumoniae, 0.06 µg/mL (≈ 0.0306 µM). For the same compound, the MIC in the data set with Streptococcus pyogenes [4] worked out at 0.06 µg/mL (≈ 0.0306 µM); against Staphylococcus aureus [5] it was 0.12 µg/mL (≈ 0.0611 µM); with Enterococcus faecalis, 0.12 µg/mL (≈ 0.0611 µM). Besides, the MIC50 in data set [14] was 0.25 µg/mL (≈ 0.127 µM); in the data set with Staphylococcus sp. [16] it was 0.5 µg/mL (≈ 0.255 µM); in data set [17], 1 µg/mL (≈ 0.509 µM).

`CC(=O)N[C@@H]1[C@H](O[C@@H]2c3ccc(c(Cl)c3)Oc3cc4cc(c3O)Oc3ccc(cc3Cl)C[C@H]3NC(=O)[C@H](N)c5ccc(O)c(c5)Oc5cc(O)cc(c5)[C@H](NC3=O)C(=O)N[C@H]4C(=O)N[C@H]3C(=O)N[C@@H]2C(=O)N[C@H](C(=O)O)c2cc(O)cc(O[C@H]4O[C@H](CO)[C@@H](O)[C@@H](O)[C@@H]4O)c2-c2cc3ccc2O)O[C@@H](CO)[C@@H](O)[C@@H]1O`: the 50% effective dose (ED50) with Streptococcus pyogenes [1] is 2.64 mg/kg. The MIC is more than 128 µg/mL against Bacteria; 0.25 µg/mL (≈ 0.16 µM) in data set [3]; 0.5 µg/mL (≈ 0.32 µM) with Streptococcus pneumoniae; 0.12 µg/mL (≈ 0.0767 µM) against Streptococcus pyogenes [4]; 0.25 µg/mL (≈ 0.16 µM) against Staphylococcus aureus [5]; 0.5 µg/mL (≈ 0.32 µM) with Enterococcus faecalis.

As for `CCCCC/C=C/CCC(=O)N[C@@H]1[C@H](Oc2c3cc4cc2Oc2ccc(cc2Cl)[C@@H](O[C@@H]2O[C@@H](CO)[C@@H](O)[C@H](O)[C@@H]2NC(C)=O)[C@@H]2NC(=O)[C@H](NC(=O)[C@@H]4NC(=O)[C@H]4NC(=O)[C@@H](Cc5ccc(c(Cl)c5)O3)NC(=O)[C@H](N)c3ccc(O)c(c3)Oc3cc(O)cc4c3)c3ccc(O)c(c3)-c3c(O[C@H]4O[C@H](CO)[C@@H](O)[C@@H](O)[C@@H]4O)cc(O)cc3[C@@H](C(=O)O)NC2=O)O[C@@H](CO)[C@@H](O)[C@@H]1O`, the figures for the ED50 in the data set with Streptococcus pyogenes [6] and with Streptococcus pyogenes [1] were 170 mg/kg and 0.12 mg/kg, respectively. Moreover, the MIC90 in data set [9] was determined as 2 µg/mL (≈ 1.07 µM); in [13] it was 32 µg/mL (≈ 17 µM); in the data set with Staphylococcus sp. [15] it was 4 µg/mL (≈ 2.13 µM). The MIC in [10] turned out to be 0.25 µg/mL (≈ 0.133 µM); against Staphylococcus sp. [11] it was 0.25 µg/mL (≈ 0.133 µM); in data set [12], 2 µg/mL (≈ 1.07 µM); in data set [3], 0.25 µg/mL (≈ 0.133 µM); in data set [8], 4 µg/mL (≈ 2.13 µM); against Streptococcus pneumoniae, 0.06 µg/mL (≈ 0.032 µM). The MIC was 0.06 µg/mL (≈ 0.032 µM) in the data set with Streptococcus pyogenes [4], 0.12 µg/mL (≈ 0.0639 µM) against Staphylococcus aureus [5] and 0.12 µg/mL (≈ 0.0639 µM) in the data set on Enterococcus faecalis. Further, the MIC50 is 0.5 µg/mL (≈ 0.266 µM) in data set [14], 1 µg/mL (≈ 0.533 µM) with Staphylococcus sp. [16] and 16 µg/mL (≈ 8.52 µM) in [17].

`CC(=O)N[C@@H]1[C@H](O[C@@H]2c3ccc(c(Cl)c3)Oc3cc4cc(c3O)Oc3ccc(cc3Cl)C[C@H]3NC(=O)[C@H](N)c5ccc(O)c(c5)Oc5cc(O)cc(c5)[C@H](NC3=O)C(=O)N[C@H]4C(=O)N[C@H]3C(=O)N[C@@H]2C(=O)N[C@H](C(=O)N2CCSCC2)c2cc(O)cc(O[C@H]4O[C@H](CO)[C@@H](O)[C@@H](O)[C@@H]4O)c2-c2cc3ccc2O)O[C@@H](CO)[C@@H](O)[C@@H]1O` gave a 50% effective dose (ED50) with Streptococcus pyogenes [1] of 1.6 mg/kg. In addition, the MIC in the data set on Bacteria is more than 128 µg/mL; in data set [3] it was 0.12 µg/mL (≈ 0.0728 µM); with Streptococcus pneumoniae, 0.5 µg/mL (≈ 0.303 µM); with Streptococcus pyogenes [4], 0.5 µg/mL (≈ 0.303 µM); against Staphylococcus aureus [5] it was 0.5 µg/mL (≈ 0.303 µM); in the data set on Enterococcus faecalis, 2 µg/mL (≈ 1.21 µM). This compound returned a Ka in data set [2] of 120000 M⁻¹.
